Calls of active or inactive are those of the source. The calls are words filed in the database; no cut-off is given here.
Tests used:
[1] = molecular target: Cruzipain (Trypanosoma cruzi) (UniProt P25779); test: Inhibition of recombinant Trypanosoma cruzi cruzain at 100 uM using Z-FR-AMC as substrate preincubated for 10 mins followed by substrate addition measured for 5 mins by fluorimetric analysis relative to control
Summary of the method: (§1)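 Recombinant enzyme (cruzain expressed in-house; rhodesain donated) at 0.5 nM in 0.1 M sodium acetate pH 5.5 with 1 mM DTT and 0.01% Triton X-100. Compound pre-incubated with enzyme 10 min, then 2.5 µM Z-FR-AMC added. Fluorescence followed 5 min. Activity taken from initial rates against DMSO control, E64 as positive control. Screen at 100 µM. IC50 from ≥8 concentrations by nonlinear regression. Two independent experiments in triplicate.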

[2] = molecular target: Rhodesain (Trypanosoma brucei rhodesiense) (UniProt Q95PM0); test: Inhibition of recombinant Trypanosoma brucei rhodesain at 100 uM using Z-FR-AMC as substrate by fluorimetric analysis relative to control; summary of the method: as §1
Rhodesain [3] = molecular target: T1, Rhodesain (Trypanosoma brucei rhodesiense, UniProt Q95PM0); test: Inhibition of recombinant Trypanosoma brucei rhodesain using Z-FR-AMC as substrate preincubated for 10 mins followed by substrate addition measured for 5 mins by fluorimetric analysis relative to control
Summary of the method: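 Recombinant rhodesain (0.5 nM) in 0.1 M sodium acetate pH 5.5 with 1 mM DTT and 0.01% Triton X-100, pre-incubated with compound for 10 min before adding 2.5 µM Z-FR-AMC. Fluorescence monitored 5 min. Initial rates compared with DMSO control. Screen at 100 µM; IC50 determined for compounds above 70% inhibition, from at least 8 concentrations, two independent experiments in triplicate.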

[4] = molecular target: Rhodesain (Trypanosoma brucei rhodesiense) (UniProt Q95PM0); test: Inhibition of recombinant Trypanosoma brucei rhodesain at 100 uM using Z-FR-AMC as substrate by fluorimetric analysis; settings: TDE = time-dependent effect; summary of the method: as §1
[5] = molecular target: Rhodesain (Trypanosoma brucei rhodesiense) (UniProt Q95PM0); test: Inhibition of recombinant Trypanosoma brucei rhodesain at 100 uM using Z-FR-AMC as substrate preincubated for 10 mins followed by substrate addition measured for 5 mins by fluorimetric analysis relative to control; summary of the method: as §1
Rhodesain [6] = molecular target: T1, Rhodesain; test: Inhibition of recombinant Trypanosoma brucei rhodesain using Z-FR-AMC as substrate by fluorimetric analysis relative to control
Summary of the method: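 Rhodesain (recombinant, gift) 0.5 nM in 0.1 M sodium acetate pH 5.5 with 1 mM DTT and 0.01% Triton X-100. Z-FR-AMC substrate 2.5 µM, read by fluorescence over 5 min. Activity from initial rates versus DMSO control, with E64 as positive control. Two independent experiments in triplicate. IC50 from at least 8 concentrations by nonlinear regression.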

[7] = molecular target: Rhodesain (Trypanosoma brucei rhodesiense) (UniProt Q95PM0); test: Reversible inhibition of recombinant Trypanosoma brucei rhodesain using Z-FR-AMC as substrate measured for 30 mins by fluorimetric analysis
Summary of the method: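 Rhodesain at 100-fold final assay concentration incubated 30 min with compound at 10-fold its IC50. The mixture was then diluted 100-fold into buffer with 2.5 µM Z-FR-AMC, giving standard enzyme level and 0.1× IC50. AMC release was monitored continuously for 30 min and compared with vehicle control. E-64 served as irreversible reference.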

Rhodesain [8] = molecular target: T1, Rhodesain; test: Binding affinity to Trypanosoma brucei rhodesain; summary of the method: as §1
Cruzipain = Cruzipain (Trypanosoma cruzi, UniProt P25779); test: Inhibition of recombinant Trypanosoma cruzi cruzain using Z-FR-AMC as substrate preincubated for 10 mins followed by substrate addition measured for 5 mins by fluorimetric analysis relative to control; summary of the method: as §1
[9] = molecular target: Rhodesain (Trypanosoma brucei rhodesiense) (UniProt Q95PM0); test: Inhibition of recombinant Trypanosoma brucei rhodesain at 0.1 uM using Z-FR-AMC as substrate by fluorimetric analysis relative to control
[10] = molecular target: Rhodesain (Trypanosoma brucei rhodesiense) (UniProt Q95PM0); test: Inhibition of recombinant Trypanosoma brucei rhodesain at 0.1 uM using Z-FR-AMC as substrate preincubated for 10 mins followed by substrate addition by fluorimetric analysis relative to control
Trypanosoma cruzi = test: Antitrypanosomal activity against Trypanosoma cruzi Dm28c assessed as live parasite count measured after 72 hrs by optical microscopy; type: functional; settings: read-out: LD50 (the source's name)
Vero = test: Cytotoxicity against African green monkey Vero cells measured after 24 hrs; type: functional; settings: Chlorocebus sabaeus

Sequence of Rhodesain (Trypanosoma brucei rhodesiense) (Q95PM0 1-450): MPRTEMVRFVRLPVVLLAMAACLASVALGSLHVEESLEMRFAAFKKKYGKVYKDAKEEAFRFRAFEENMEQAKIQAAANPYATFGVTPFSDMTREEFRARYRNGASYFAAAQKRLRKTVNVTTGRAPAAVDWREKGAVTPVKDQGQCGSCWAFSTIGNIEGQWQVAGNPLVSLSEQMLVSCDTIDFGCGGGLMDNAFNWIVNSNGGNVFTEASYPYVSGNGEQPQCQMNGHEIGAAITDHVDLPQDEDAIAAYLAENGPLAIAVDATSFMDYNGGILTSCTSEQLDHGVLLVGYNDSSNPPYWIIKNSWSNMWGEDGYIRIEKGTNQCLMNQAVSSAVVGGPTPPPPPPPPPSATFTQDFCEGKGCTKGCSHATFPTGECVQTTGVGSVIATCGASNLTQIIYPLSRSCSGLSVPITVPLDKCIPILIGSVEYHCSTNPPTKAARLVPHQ
T1 sequence (Q95PM0 whole entry): as the sequence (Q95PM0 1-450) above
Sequence of Cruzipain (Trypanosoma cruzi) (P25779 123-467 limits assumed): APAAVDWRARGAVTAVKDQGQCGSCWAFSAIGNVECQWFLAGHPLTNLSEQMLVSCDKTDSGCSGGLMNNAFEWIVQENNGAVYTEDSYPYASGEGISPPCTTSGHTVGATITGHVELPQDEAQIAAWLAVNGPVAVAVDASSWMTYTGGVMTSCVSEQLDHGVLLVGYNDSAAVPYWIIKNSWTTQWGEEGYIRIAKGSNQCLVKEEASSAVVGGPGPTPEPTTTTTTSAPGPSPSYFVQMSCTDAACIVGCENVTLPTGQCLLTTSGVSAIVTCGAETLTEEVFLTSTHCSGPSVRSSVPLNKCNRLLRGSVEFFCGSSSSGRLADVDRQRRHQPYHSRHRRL
Sequence of Cruzipain (P25779 whole entry): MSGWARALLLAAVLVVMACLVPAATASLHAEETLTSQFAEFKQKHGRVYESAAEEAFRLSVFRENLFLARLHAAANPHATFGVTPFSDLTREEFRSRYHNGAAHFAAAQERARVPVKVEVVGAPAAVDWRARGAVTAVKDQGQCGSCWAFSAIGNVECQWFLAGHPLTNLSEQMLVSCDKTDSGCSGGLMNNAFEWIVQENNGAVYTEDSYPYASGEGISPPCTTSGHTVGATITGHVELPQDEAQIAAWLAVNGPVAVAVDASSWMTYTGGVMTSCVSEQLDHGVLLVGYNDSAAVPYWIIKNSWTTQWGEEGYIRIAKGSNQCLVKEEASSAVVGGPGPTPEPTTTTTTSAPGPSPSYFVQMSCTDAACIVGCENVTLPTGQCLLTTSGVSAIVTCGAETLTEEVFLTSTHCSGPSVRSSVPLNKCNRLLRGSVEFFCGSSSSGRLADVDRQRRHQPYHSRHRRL

Structure (SMILES) | inhibition [1] [%] | inhibition [2] [%] | IC50 (Rhodesain [3]) [µM] | inhibition [5] [%] | IC50 (Rhodesain [6]) [µM] | inhibition [7] | further results
O=C1C=C(O)C(=O)c2ccccc21 [LAWSONE] | 58 | 27 | 33 | 77 | > 100 | Active | inhibition [4]: Tde
CC(C)C[C@H](NC(=O)[C@H](Cc1ccccc1)NC1=C(C#N)C(=O)c2ccccc2C1=O)C(=O)O |  |  |  |  |  |  | Ki (Rhodesain [8]): 0.0005 µM
Cc1cc(NS(=O)(=O)c2ccc(NC3=CC(=O)c4ccccc4C3=O)cc2)no1 | 6 |  |  | 1 |  |  | 
CC(C)=CCC1=C(O)c2ccccc2/C(=N/NC(=O)c2ccncc2)C1=O | 76 | 73 | 20 | 87 | 29 | Active | IC50 (Cruzipain): 33 µM
CC(NC1=CC(=O)c2ccccc2C1=O)c1ccccc1 (stereo not given) | 26 |  |  | 23 |  |  | 
O=C1C=C(Br)C(=O)c2ccccc21 | 51 |  |  | 50 |  |  | 
CC(C)=CCC1=C(O)c2ccccc2/C(=N/NC(N)=S)C1=O | 83 | 79 | 28 | 82 | 66 | Active | IC50 (Cruzipain): 34 µM
O=C1C=C(O)c2ccccc2/C1=N/NC(=O)c1ccncc1 | 66 |  |  | 52 |  |  | 
O=C1C=C(Nc2ccccc2)C(=O)c2ccccc21 | 48 |  |  | 61 |  |  | 
CC(C)=CCC1=C(O)C(=O)c2ccccc2C1=O [LAPACHOL] | 35 | 18 | 58 | 70 | > 100 | Active | inhibition [4]: Tde
O=C(NNC1=CC(=O)c2ccccc2C1=O)c1ccncc1 | 37 |  |  | 37 |  |  | 
O=C1C=C(Nc2ccc(S(=O)(=O)Nc3ccccn3)cc2)C(=O)c2ccccc21 | 95 | 48 | 1.8 | 93 | 30 | Active | IC50 (Cruzipain): 6.3 µM; inhibition [4]: Tde
CC(C)C[C@H](NC(=O)[C@H]1O[C@@H]1C(=O)O)C(=O)NCCCCN=C(N)N [E-64] |  |  | 0.0031 |  |  | Active | inhibition [9]: 7%; inhibition [10]: 95%; IC50 (Cruzipain): 0.02 µM
O=C1C(Cl)=C(Cl)C(=O)c2ccccc21 | 49 |  |  | 56 |  |  | 
CC1(C)CCC2=C(O1)C1(CO1)c1ccccc1C2=O (stereo not given) |  |  |  |  |  |  | LC50 (Trypanosoma cruzi): < 3.1 µM; CC50 (Vero): > 50 µM
COC1=CC(=O)c2ccccc2C1=O | 32 |  |  | 27 |  |  | 

Source: ChEMBL document CHEMBL4811271, “Computer-aided design of 1,4-naphthoquinone-based inhibitors targeting cruzain and rhodesain cysteine proteases” (Bioorg Med Chem, 2021)
